According to ChEMBL document CHEMBL3046139, “Preparation and phytotoxicity of novel kaurane diterpene amides with potential use as herbicides” (J Agric Food Chem, 2008):
Calls of active or inactive are those of the source.

Experiments:
Assay type in all cases: functional, organism-based
Lactuca sativa [1] = assay: Stimulation of seed germination in Lactuca sativa cv. Grand Rapids (lettuce) at 1 mM measured 5 days post compound treatment
Outline: (§1)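 Test solutions in deionized water, buffered with 10 mM MES and adjusted to pH 6.0-6.5 with NaOH. Concentrations below 10^-3 M made by dilution series. Osmotic pressure 30-38 mOsmolar. Petri dishes sealed with Parafilm and kept in the dark at 25 °C for 5 days, in triplicate. Seed counted as germinated when radicle was at least 0.2 mm. Radicle and shoot lengths measured by pachymeter with dishes held at 4 °C. Results given as percent difference from untreated control means. Student's t-test, P ≤ 0.05.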

Lactuca sativa [2] = assay: Phytotoxicity in Lactuca sativa cv. Grand Rapids (lettuce) assessed as inhibition of seed germination at 0.1 uM measured 5 days post compound treatment; outline: as §1
Lactuca sativa [3] = assay: Phytotoxicity in Lactuca sativa cv. Grand Rapids (lettuce) assessed as inhibition of seed germination at 10 uM measured 5 days post compound treatment; outline: as §1
Lactuca sativa [4] = assay: Stimulation of radicle growth in Lactuca sativa cv. Grand Rapids (lettuce) at 0.1 uM measured 5 days post compound treatment; outline: as §1
Lactuca sativa [5] = assay: Phytotoxicity in Lactuca sativa cv. Grand Rapids (lettuce) assessed as inhibition of seed germination at 1 mM measured 5 days post compound treatment; outline: as §1
Lactuca sativa [6] = assay: Stimulation of radicle growth in Lactuca sativa cv. Grand Rapids (lettuce) at 10 uM measured 5 days post compound treatment; outline: as §1
Lactuca sativa [7] = assay: Phytotoxicity in Lactuca sativa cv. Grand Rapids (lettuce) assessed as inhibition of radicle length at 1 mM measured 5 days post compound treatment; outline: as §1
Lactuca sativa [8] = assay: Phytotoxicity in Lactuca sativa cv. Grand Rapids (lettuce) assessed as inhibition of shoot length at 1 mM measured 5 days post compound treatment; outline: as §1
Lactuca sativa [9] = assay: Stimulation of shoot growth in Lactuca sativa cv. Grand Rapids (lettuce) at 0.1 uM measured 5 days post compound treatment; outline: as §1
Lactuca sativa [10] = assay: Stimulation of shoot growth in Lactuca sativa cv. Grand Rapids (lettuce) at 10 uM measured 5 days post compound treatment; outline: as §1
Lactuca sativa [11] = assay: Stimulation of seed germination in Lactuca sativa cv. Grand Rapids (lettuce) at 0.1 uM measured 5 days post compound treatment; outline: as §1

C=C1C[C@]23C[C@@]1(O)CC[C@H]2[C@@]12C=C[C@H](O)[C@@](C)(C(=O)O1)[C@H]2[C@@H]3C(=O)O
active: Activity (Lactuca sativa [1])

C=C1C[C@@]23CC[C@H]4[C@@](C)(CCC[C@@]4(C)C(=O)N4CCNCC4)[C@@H]2CC[C@@H]1C3
active: inhibition (Lactuca sativa [2]) | inhibition (Lactuca sativa [3]) | Activity (Lactuca sativa [4]) | inhibition (Lactuca sativa [5]) | Activity (Lactuca sativa [6]) | inhibition (Lactuca sativa [7]) | inhibition (Lactuca sativa [8]) | Activity (Lactuca sativa [9]) | Activity (Lactuca sativa [10])

C=C1C[C@@]23CC[C@H]4[C@@](C)(CCC[C@@]4(C)C(=O)NCCCN)[C@@H]2CC[C@@H]1C3
active: inhibition (Lactuca sativa [2]) | inhibition (Lactuca sativa [3]) | inhibition (Lactuca sativa [5]) | inhibition (Lactuca sativa [7]) | inhibition (Lactuca sativa [8])

C=C1C[C@@]23CC[C@@H]4[C@](C)(C(=O)N5CCNCC5)CCC[C@@]4(C)C2=CC[C@@H]1C3
active: inhibition (Lactuca sativa [2]) | inhibition (Lactuca sativa [3]) | Activity (Lactuca sativa [4]) | inhibition (Lactuca sativa [5]) | Activity (Lactuca sativa [6]) | inhibition (Lactuca sativa [7]) | inhibition (Lactuca sativa [8]) | Activity (Lactuca sativa [9]) | Activity (Lactuca sativa [10])

C=C1C[C@@]23CC[C@@H]4[C@](C)(C(=O)NCCN)CCC[C@@]4(C)C2=CC[C@@H]1C3
active: inhibition (Lactuca sativa [2]) | inhibition (Lactuca sativa [3]) | inhibition (Lactuca sativa [5]) | inhibition (Lactuca sativa [7]) | inhibition (Lactuca sativa [8])

C=C1C[C@@]23CC[C@@H]4[C@](C)(C(=O)NCCCCCC)CCC[C@@]4(C)C2=CC[C@@H]1C3
active: inhibition (Lactuca sativa [2]) | inhibition (Lactuca sativa [3]) | inhibition (Lactuca sativa [5]) | inhibition (Lactuca sativa [7]) | inhibition (Lactuca sativa [8])

C=C1C[C@@]23CC[C@@H]4[C@](C)(C(=O)N5CCOCC5)CCC[C@@]4(C)C2=CC[C@@H]1C3
active: inhibition (Lactuca sativa [2]) | inhibition (Lactuca sativa [3]) | inhibition (Lactuca sativa [5]) | inhibition (Lactuca sativa [7]) | inhibition (Lactuca sativa [8])

C=C1C[C@@]23CC[C@H]4[C@@](C)(CCC[C@@]4(C)C(=O)NCCCCN)[C@@H]2CC[C@@H]1C3
active: Activity (Lactuca sativa [11]) | inhibition (Lactuca sativa [5]) | inhibition (Lactuca sativa [7]) | inhibition (Lactuca sativa [8])

C=C1C[C@@]23CC[C@@H]4[C@](C)(C(=O)NCCCN)CCC[C@@]4(C)C2=CC[C@@H]1C3
active: inhibition (Lactuca sativa [2]) | inhibition (Lactuca sativa [3]) | inhibition (Lactuca sativa [5]) | inhibition (Lactuca sativa [7]) | inhibition (Lactuca sativa [8])

C=C1C[C@@]23CC[C@H]4[C@@](C)(CCC[C@@]4(C)C(=O)NCCN)[C@@H]2CC[C@@H]1C3
active: inhibition (Lactuca sativa [2]) | inhibition (Lactuca sativa [3]) | inhibition (Lactuca sativa [5]) | inhibition (Lactuca sativa [7]) | inhibition (Lactuca sativa [8])

C=C1C[C@@]23CC[C@@H]4[C@](C)(C(=O)NC5CCCCC5)CCC[C@@]4(C)C2=CC[C@@H]1C3
active: inhibition (Lactuca sativa [2]) | inhibition (Lactuca sativa [3]) | inhibition (Lactuca sativa [5]) | inhibition (Lactuca sativa [7]) | inhibition (Lactuca sativa [8])

C=C1C[C@@]23CC[C@H]4[C@@](C)(CCC[C@@]4(C)C(=O)Nc4ccccc4)[C@@H]2CC[C@@H]1C3
active: inhibition (Lactuca sativa [2]) | inhibition (Lactuca sativa [3]) | inhibition (Lactuca sativa [5]) | inhibition (Lactuca sativa [7]) | inhibition (Lactuca sativa [8])

C=C1C[C@@]23CC[C@H]4[C@@](C)(CCC[C@@]4(C)C(=O)NC4CCCCC4)[C@@H]2CC[C@@H]1C3
active: inhibition (Lactuca sativa [2]) | inhibition (Lactuca sativa [3]) | inhibition (Lactuca sativa [5]) | inhibition (Lactuca sativa [7]) | inhibition (Lactuca sativa [8])

C=C1C[C@@]23CC[C@@H]4[C@](C)(C(=O)NCCCCN)CCC[C@@]4(C)C2=CC[C@@H]1C3
active: Activity (Lactuca sativa [11]) | inhibition (Lactuca sativa [5]) | inhibition (Lactuca sativa [7]) | inhibition (Lactuca sativa [8])

C=C1C[C@@]23CC[C@H]4[C@@](C)(CCC[C@@]4(C)C(=O)NCCCCCC)[C@@H]2CC[C@@H]1C3
active: inhibition (Lactuca sativa [2]) | inhibition (Lactuca sativa [3]) | inhibition (Lactuca sativa [5]) | inhibition (Lactuca sativa [7]) | inhibition (Lactuca sativa [8])

C=C1C[C@@]23CC[C@@H]4[C@](C)(C(=O)Nc5ccccc5)CCC[C@@]4(C)C2=CC[C@@H]1C3
active: inhibition (Lactuca sativa [2]) | inhibition (Lactuca sativa [3]) | inhibition (Lactuca sativa [5]) | inhibition (Lactuca sativa [7]) | inhibition (Lactuca sativa [8])

C=C1C[C@@]23CC[C@H]4[C@@](C)(CCC[C@@]4(C)C(=O)N4CCOCC4)[C@@H]2CC[C@@H]1C3
active: inhibition (Lactuca sativa [2]) | inhibition (Lactuca sativa [3]) | inhibition (Lactuca sativa [5]) | inhibition (Lactuca sativa [7]) | inhibition (Lactuca sativa [8])
